Source: PubChem BioAssay (several laboratories)
A selection: hits, their analogues and other compounds. The true share with any hit is near 1.7%.
VIM-2 inh: inhibitors of Pseudomonas aeruginosa VIM-2 metallo-beta-lactamase; purified VIM-2, nitrocefin hydrolysis, epi-absorbance fluorescence; actives 0.89% (n = 290,000); AID 1527; inhibition, % at 5.6 µM;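 active = inhibition above the mean of all tested compounds plus 3 SD, cutoff set per screening run, cut at about 7.5% in these data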;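 note: red hydrolysis product quenches plate fluorescence so inhibitors raise well fluorescence; 0% = enzyme with DMSO and 100% = DMSO without enzyme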
procasp3 activ: activates human procaspase-3 | recombinant procaspase-3 D3A, Ac-DEVD-pNA absorbance 405 nm | activation, % at 8.5 µM | actives 0.11% (n = 330,000);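 active = activation above the mean of all tested compounds plus 3 SD, cut at about 21% in these data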;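 note: 0% = DMSO alone and 100% = DMSO wells spiked with extra 5 µM PC-3 D3A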
Target sequence (P42574 whole entry D9A/D28A/D175A): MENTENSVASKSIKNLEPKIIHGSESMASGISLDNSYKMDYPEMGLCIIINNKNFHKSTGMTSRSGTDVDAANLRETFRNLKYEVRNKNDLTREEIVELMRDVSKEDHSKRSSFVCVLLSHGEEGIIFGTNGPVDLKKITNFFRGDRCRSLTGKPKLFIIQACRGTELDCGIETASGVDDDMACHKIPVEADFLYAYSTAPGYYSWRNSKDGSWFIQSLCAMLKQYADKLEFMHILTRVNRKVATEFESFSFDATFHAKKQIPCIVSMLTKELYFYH
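assay system = Procaspase-3 D3A mutant | signal = absorbance at 405 nm, 0 and 120 min | times = 1 h preincubation plus 2 h reaction at 25 °C | repeats = single replicate | read-out = % activation between DMSO and enzyme-spiked controls | medium = Zinc-free HEPES saline buffer with Triton X-100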
procasp7 counter: counter-screen: procaspase-7 (human) activation; P55210; recombinant procaspase-7, Ac-DEVD-pNA absorbance 405 nm; D23A/D198A/D206A triple mutant, cannot self-cleave; scale: DMSO 0, 5 µM enzyme 100; activation, % at 8.5 µM; actives 0.093% (n = 330,000); AID 463210;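 active = percent activation above the screen-wide mean plus 3 SD, cut at about 25% in these data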
Target sequence (P55210 whole entry D23A/D198A/D206A): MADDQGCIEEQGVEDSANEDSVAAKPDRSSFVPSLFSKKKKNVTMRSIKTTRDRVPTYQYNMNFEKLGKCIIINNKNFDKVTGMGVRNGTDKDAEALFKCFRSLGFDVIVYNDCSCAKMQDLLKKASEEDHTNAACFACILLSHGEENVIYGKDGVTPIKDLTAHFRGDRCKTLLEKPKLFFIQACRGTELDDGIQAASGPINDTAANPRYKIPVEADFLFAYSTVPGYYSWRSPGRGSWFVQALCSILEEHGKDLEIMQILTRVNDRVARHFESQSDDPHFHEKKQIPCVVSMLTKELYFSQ
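Assay system: Uncleavable procaspase-7 mutant enzyme / Input: 2 µM procaspase-7 mutant as dispensed / Dosing: single nominal 8.5 µM compound dose, 0.8% DMSO final / Timing: 1 h enzyme–compound preincubation and 2 h substrate reaction, both 25 °C / Detection: p-Nitroaniline absorbance at 405 nm, read at 0 and 120 min / Replication: singlicate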
PolyA inhibitor: blocks polyadenylation in yeast reporter cells. S. cerevisiae SKY197-pL101 polyadenylation reporter, beta-gal luminescence; efflux-impaired pdr1/pdr3 knockout yeast; score 100 = 6 SD above DMSO. activity score, % at 12 µM. actives 0.02% (n = 300,000);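 active = lowest replicate activity score at least 50, where 100 means six control SD above control mean; inconclusive = lowest score under 50 but half or more replicates reach 50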;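 note: yeast exposed to compound for 9 h at 30 °C; higher score means more reporter readthrough which indicates perturbed polyadenylation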
Neddyl block: cullin neddylation inhibition. calls only at 25 µM. TR-FRET cullin neddylation, biochemical. P61081+Q13564. actives 0.58% (n = 360,000); in the data active = inhibition above about 36%
IMP-1 inh: inhibitors of Pseudomonas aeruginosa IMP-1 metallo-beta-lactamase | purified IMP-1, nitrocefin hydrolysis, epi-absorbance fluorescence | inhibition, % at 5.6 µM | actives 0.45% (n = 290,000) | AID 1556;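 active = inhibition above the mean plus 3 SD of all compounds in the same screening run, cut at about 4.5% in these data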;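 note: 0% = IMP-1 with DMSO and 100% = DMSO wells lacking enzyme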
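System: purified recombinant IMP-1 beta-lactamase. Medium: Zinc- and detergent-supplemented HEPES buffer, pH 7.1. Compound: one 5.6 µM dose […]. Schedule: 15 min preincubation plus 25 min reaction at 25 °C. Technique: Epi-absorbance fluorescence, 480 nm excitation, 530 nm emission.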
Neddyl inh conf: cullin neddylation inhibition, confirmation; TR-FRET cullin neddylation biochemical assay; shares compounds with Neddyl block; actives 13% (n = 1,800); calls only at 25 µM; in the data active = inhibition above about 40%;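 note: neddylation substrate is the cullin 1 ring ligase complex with SKP2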
An asterisk follows results filed as active; i = inactive; ? = inconclusive; . = no result shown; + = active, no number.

SMILES	VIM-2 inh	procasp3 activ	procasp7 counter	PolyA inhibitor	Neddyl block	IMP-1 inh	Neddyl inh conf
O=C1S/C(=C\c2ccc(O)c([N+](=O)[O-])c2)C(=O)N1Cc1cccc([N+](=O)[O-])c1	-3.2	-0.6	-2.1	-37.3	i	-3.3	.
CCOC(=O)c1[nH]c2ccc(Cl)cc2c1NC(=O)/C=C/c1ccc2c(c1)OCO2	-1.7	-0.4	4.6	22.2	+	-1.0	i
COc1cccc2sc3ccc(C#CC4(N)CCCCC4)cc3c(=O)c12	9.0*	-2.0	-0.3	2.1	i	-1.9	.
CC(C)(C)NC(=O)C(c1ccc(C(F)(F)F)cc1)n1c(=O)c(-c2ccccc2)nc2ccccc21 (stereo unspecified)	.	.	.	.	i	.	.
C=CCn1c(SCC(=O)NCCC2=CCCCC2)nc2ccc(Cl)cc2c1=O	1.4	10.9	-0.9	1.3	i	-1.3	.
CC(C)(C)C(=O)CSc1ncnc2c1cnn2Cc1ccccc1	0.1	-0.8	-10.7	0.9	i	-1.3	.
O=C(COC(=O)/C=C/c1cccc(C(F)(F)F)c1)Nc1cccc2ccccc12	1.6	3.9	0.4	4.9	i	-0.3	.
Cc1ccc(CC(=O)N2CCN(c3ccccn3)CC2)cc1	-5.9	2.6	-10.6	6.0	i	-1.9	.
CCN(CC)CCOC(=O)c1ccc(N/C=C(/C#N)c2nc(-c3ccc(OC)cc3)cs2)cc1	-2.4	-2.0	-2.9	-6.6	+	0.5	i
Cc1cc(=O)oc2cc(OCC(=O)Nc3c(C)n(C)n(-c4ccccc4)c3=O)c(Cl)cc12	.	.	.	.	+	.	i
N#C/C(=N\Nc1ccc(Cl)cc1)C(=N)N1CCCCC1	0.1	-4.0	-4.9	-11.4	i	-0.8	.
O=C(NC1CCCCC1)N(CCN1CCOCC1)Cc1cc2cc3c(cc2[nH]c1=O)OCCO3	-1.8	2.3	8.3	0.8	+	-4.5	+
COc1ccc(/C=c2\s/c(=C(/C#N)C(=O)NCc3ccco3)n(-c3ccccc3)c2=O)cc1	-0.2	3.5	-2.8	-12.2	+	-1.7	i
COc1ccc2cc3cc(C(=O)NCCc4ccc(OC)c(OC)c4)oc3nc2c1	1.7	-1.2	-1.6	6.0	+	3.1	+
COc1ccccc1N=Nc1c(C)[nH]n(-c2ccccc2)c1=O	-1.1	-8.9	2.6	-6.0	i	-4.6	.
COc1cccc2sc3cc(C#CC4(O)CCCCC4)ccc3c(=O)c12	.	-5.1	-9.4	.	i	.	.
O=C(c1cc(N2CCCCC2)nc2ccccc12)N1CCOCC1	-2.1	-1.7	6.2	9.8	+	-0.9	i
O=C(NCC1CCCO1)c1ccc2c3n(nc2c1)-c1ccccc1CO3 (stereo unspecified)	.	0.9	4.5	23.7	+	.	i
Cc1nc2ccccc2c(=O)n1CCCN1CCOCC1	-0.9	4.7	3.1	0.7	+	-1.4	i
CC(C)c1nc2oc3c(=O)[nH]cnc3c2c2c1CCC2	-0.6	2.8	6.4	-2.2	+	1.3	i
O=C(N/N=C/c1ccc(-c2cccc(C(F)(F)F)c2)o1)c1ccccc1O	0.4	-12.8	0.9	-13.0	+	-2.1	i
Cc1cc(NS(=O)(=O)c2ccc(NC(=O)c3cc4c(=O)n5ccccc5nc4s3)cc2)nc(C)n1	-2.5	.	.	24.1	+	-2.8	+
CCOCCc1nnc(NC(=O)C(C)Oc2ccccc2)s1 (stereo unspecified)	1.4	2.9	-0.1	-5.2	i	1.0	.
CC1(Cc2ccccc2OC(F)(F)F)C(=O)Nc2ccc(OC(F)(F)F)cc21 (stereo unspecified)	.	.	.	.	i	.	.
N#CC1=C(N)Nc2nc3ccccc3n2C1c1ccc(Cl)cc1 (stereo unspecified)	-2.0	-1.0	-3.6	-11.7	+	-4.7	i
SMILES	VIM-2 inh	procasp3 activ	procasp7 counter	PolyA inhibitor	Neddyl block	IMP-1 inh	Neddyl inh conf
O=C1NC(=O)c2cc3ccccc3cc21	.	-1.7	-14.3	.	+	.	+
CC1C(O)=C(c2nc3ccccc3[nH]2)C(=N)N1c1ccccc1 (stereo unspecified)	-0.2	3.5	5.2	3.6	+	1.4	i
COc1ccccc1C(=O)NC(=S)Nc1ccccc1N1CCCC1	-2.9	-14.4	-15.4	10.8	i	-2.8	.
S=c1nc[nH]c2c1sc1nc(-c3ccccc3)c3c(c12)CCCC3	0.9	-0.2	-5.9	-6.8	i	15.8*	.
O=C(CNS(=O)(=O)c1ccccc1F)NNC(=O)c1ccc(Br)cc1	.	.	.	.	i	.	.
Cc1ccccc1NC(=O)Cc1nc(COC(=O)COc2cccc(C)c2C)cs1	.	-3.0	2.7	-9.5	i	.	.
Nc1ccc(-c2cc3ccccc3c(=O)o2)cc1	.	0.0	-0.6	.	+	.	i
COc1ccc2c(C(=O)NCCCCO)c(-c3ccc(S(C)(=O)=O)cc3)sc2c1	.	1.5	10.1	.	i	.	.
COc1cc(C(=O)NN=Cc2ccc(N(C)C)cc2)cc(OC)c1OC	.	.	.	.	+	.	+
CCOc1ccc(-n2c(O)c(/C=N/NC(=O)C3COc4ccccc4O3)c3ccccc3c2=O)cc1 (stereo unspecified)	-3.0	-50.1	-46.2	-16.5	+	1.4	i
Cc1cccc(NC(=O)Cc2ccc(-c3ccccc3)cc2)n1	-0.4	3.5	-8.9	-1.5	i	11.6*	.
Cn1c(SCC(=O)c2ccc(F)cc2)nc2cccnc21	-1.1	-0.3	-0.6	-14.4	i	-2.4	.
CCCCC(=O)NC(c1ccc(N(C)C)cc1)c1ccc2cccnc2c1O (stereo unspecified)	-1.8	5.4	3.5	1.3	i	-4.4	.
CN(C)c1ccc(/C=N/NC(=O)COc2ccccc2)cc1	-4.3	6.9	4.1	2.7	+	-4.3	+
Cc1ccc(C)c(NC(=O)CSc2nnc(CCCCCNC(=O)OC(C)(C)C)o2)c1	-3.8	15.5	-1.0	13.7	i	-2.8	.
CCn1c2ccc(F)cc2c2nnc(SCCN3CCCCC3)nc21	10.4*	.	.	18.0	i	-3.1	.
CCOC(=O)CC(S(=O)(=O)c1ccccc1)S(=O)(=O)c1ccccc1	.	.	.	.	i	.	.
O=c1cc(-c2ccccc2)oc2cc(O)c(O)c(O)c12	.	-4.2	-2.9	.	i	.	.
COc1ccc(-n2nnc3c(SCC(=O)Nc4ccccc4F)ncnc32)cc1	-3.2	1.8	-7.4	3.0	+	-2.3	i
COc1ccc(S(=O)(=O)NCC(=O)N(CC(=O)NCC2CCCO2)Cc2ccccc2)cc1 (stereo unspecified)	-1.8	-1.3	-7.3	13.2	i	-2.8	.
